Consider twelve compounds from ChEMBL document CHEMBL2203280, “Bicyclic peptidomimetics targeting secreted aspartic protease 2 (SAP2) from Candida albicans reveal a constrained inhibitory chemotype” (Bioorg Med Chem, 2012).

Experiment [1] addresses T1, Secreted aspartic protease 2 (Candida albicans, UniProt P0CS83). The experiment is described as follows: Inhibition of candida albicans SAP2 using 0.05% BSA as substrate by spectrophotometric analysis. The essentials:
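SAP2 incubated with inhibitor in 0.05% (w/v) BSA substrate, 50 mM sodium citrate pH 3.2, for 30 min at 37 °C. Stopped with 10% (w/v) TCA, held on ice 30 min, centrifuged 3000 g 10 min. Supernatant A280 read against 0.05% BSA in citrate blank. ΔOD per min taken at six inhibitor concentrations, including 5, 1 and 0.1 nM. Pepstatin A run at matching concentrations.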

The target of experiment [2] is T1, Secreted aspartic protease 2. As to the kind of experiment: Inhibition of candida albicans SAP2. The essentials: (§1)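 SAP2 protease (1 µg/mL solution) incubated with inhibitor in 0.05% (w/v) BSA, 50 mM sodium citrate pH 3.2, 30 min at 37 °C. Reaction stopped with 10% TCA, kept on ice 30 min, then centrifuged. Supernatant A280 read against a BSA-in-citrate blank. ΔOD per minute measured at inhibitor levels of 5, 1 and 0.1 µM and 5, 1 and 0.1 nM. Pepstatin A run as reference at the same concentrations.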

In experiment [3] the target is Secreted aspartic protease 2 (Candida albicans) (UniProt P0CS83). As to the kind of experiment: Ratio of pepstatin A IC50 to compound IC50 for candida albicans SAP2 by spectrophotometric analysis. The essentials: as §1
Sequence of Secreted aspartic protease 2 (Candida albicans) (P0CS83 57-398 limits assumed): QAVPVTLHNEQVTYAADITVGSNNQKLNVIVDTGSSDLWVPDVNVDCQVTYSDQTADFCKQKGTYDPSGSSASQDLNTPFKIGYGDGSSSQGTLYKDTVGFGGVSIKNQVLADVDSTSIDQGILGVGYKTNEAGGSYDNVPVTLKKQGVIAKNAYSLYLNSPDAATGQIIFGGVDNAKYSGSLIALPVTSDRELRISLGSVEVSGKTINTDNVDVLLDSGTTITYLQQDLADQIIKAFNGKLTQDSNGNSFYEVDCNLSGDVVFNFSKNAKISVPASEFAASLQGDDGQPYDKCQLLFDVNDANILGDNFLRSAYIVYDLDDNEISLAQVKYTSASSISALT

T1 sequence (P0CS83 whole entry): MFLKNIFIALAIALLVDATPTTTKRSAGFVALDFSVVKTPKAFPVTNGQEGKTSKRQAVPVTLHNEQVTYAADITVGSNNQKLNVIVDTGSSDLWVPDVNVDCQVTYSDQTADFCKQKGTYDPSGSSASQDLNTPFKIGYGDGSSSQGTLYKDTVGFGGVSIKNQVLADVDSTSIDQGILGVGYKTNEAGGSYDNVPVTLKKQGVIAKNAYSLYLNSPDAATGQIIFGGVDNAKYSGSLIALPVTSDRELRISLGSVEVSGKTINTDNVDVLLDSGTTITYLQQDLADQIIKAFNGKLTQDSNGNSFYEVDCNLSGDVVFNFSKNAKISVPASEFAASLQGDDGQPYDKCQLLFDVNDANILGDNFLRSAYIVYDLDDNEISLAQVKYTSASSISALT

As usually defined, the IC50 is the concentration needed to halve the response being measured. High values mean weaker potency, low ones greater potency. As to `COC(=O)[C@@H](CC(C)C)N1C[C@H]2O[C@H](C(=O)N3CCCCC3)[C@H](O2)C1=O`, in experiment [1], the IC50 was 0.74 µM. Still for that read-out and setting: as for `COC(=O)[C@H](CC(C)C)N1C[C@H]2O[C@H](C(=O)N3CCCCC3)[C@H](O2)C1=O`, the figure is over 10 µM; as for `COC(=O)[C@H](CC(C)C)N1C[C@@H]2O[C@@H](C(=O)N3CCCCC3)[C@@H](O2)C1=O`, 0.9 µM. Turning to `CC(C)C[C@H](CO)NC(=O)C1O[C@@H]2CN(Cc3ccccc3)C(=O)[C@H]1O2` (stereo partly drawn), the IC50 in experiment [1] is over 10 µM. Regarding `COC(=O)[C@@H](CC(C)C)N1C[C@@H]2O[C@@H](C(=O)N3CCCCC3)[C@@H](O2)C1=O`, the IC50 in experiment [1] was found to be 0.89 µM. The term Ki denotes a measure of affinity in units of concentration, obtained from inhibition or displacement. Low values mean a stronger hold on the target, high ones a looser hold on the target. As for `CCCCNC(=O)[C@H](C[C@H](O)[C@H](CC1CCCCC1)NC(=O)[C@H](CCCC)N1CCN(C(=O)N2CCN(C)CC2)[C@H](Cc2ccccc2)C1=O)C(C)C`, the affinity in experiment [2], expressed as Ki, was 0.012 µM. Regarding `CC(C)C[C@@H](CO)NC(=O)C1O[C@@H]2CN(Cc3ccccc3)C(=O)[C@H]1O2` (stereo partly drawn), in experiment [1], half-maximal inhibition (IC50) was put at 1.1 µM. The same measure, in the same setting: with `CC(C)CC(=O)N[C@H](C(=O)N[C@H](C(=O)N[C@@H](CC(C)C)[C@@H](O)CC(=O)N[C@@H](C)C(=O)N[C@@H](CC(C)C)[C@@H](O)CC(=O)O)C(C)C)C(C)C` [PEPSTATIN] the figure was 0.09 µM. Turning to `O=C([C@@H]1O[C@H]2CN(Cc3ccccc3)C(=O)[C@@H]1O2)N1CCCCC1`, in experiment [3], the Ratio IC50 was 3. Besides, the IC50 in experiment [1] came to 0.03 µM.

In experiment [1], `CC(C)C[C@@H](CO)NC(=O)C1O[C@H]2CN(Cc3ccccc3)C(=O)[C@@H]1O2` (stereo partly drawn) registered an IC50 of 0.55 µM. `O=C([C@H]1O[C@@H]2CN(Cc3ccccc3)C(=O)[C@H]1O2)N1CCCCC1` showed a 50% inhibitory concentration (IC50) in experiment [1] of 0.98 µM. Same read-out and setting: with `CC(C)C[C@H](CO)NC(=O)C1O[C@H]2CN(Cc3ccccc3)C(=O)[C@@H]1O2` (stereo partly drawn) the figure was over 10 µM.
